The values that follow come from ChEMBL document CHEMBL1132243, “Structure-activity relationships of L-dioxolane uracil nucleosides as anti-Epstein Barr virus agents” (J Med Chem, 1999).

For series [1], the system named is Human gammaherpesvirus 4. Nature of the series: (§1) Effective concentration of compound against Epstein Barr virus was determined. In kind it is functional, organism-based. A digest of the protocol: (§2)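 Log-phase H1 cells seeded at 2 × 10^5 cells/well, exposed to a range of concentrations at 37 °C for 5 days. EBV DNA was measured by slot blot of freeze-thaw lysates in 10 mM Tris-HCl pH 7.5 with RNase A (50 μg/mL final, 55 °C, 2 h), probed with EBV EcoRI fragment, then reprobed with Alu. The EBV/Alu ratio was compared with untreated cells.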

A short description of series [2]: Cytotoxicity on human P3HR1 derived H1 cells. The class given is functional. The note with it: read-out: ID50 (the source's name). A digest of the protocol:
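H1 cells seeded at 2 × 10^5 cells/well with various compound concentrations for 3 days, then counted. ID50 is the dose giving a 50% drop in cell number versus the untreated control. Medium was RPMI 1640 with 10% dialyzed FBS, 37 °C, 5% CO2.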

The nature of series [3]: Toxicity of compound was determined as decrease in mt-DNAcontent in human P3HR1 derived H1 cells. The class given is cell-based. A digest of the protocol: (§3)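 H1 cells (high-yield EBV producers derived from P3HR1), kept in log growth for 2 days, seeded at 2 × 10^5 cells/well with or without compound at various concentrations, 37 °C for 5 days. Lysed by freeze-thaw, RNase A treated, slot-blotted, then hybridized with a mitochondrial DNA probe after the Alu probe was stripped. mtDNA content compared with untreated cells.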

The test system of series [4] is Human gammaherpesvirus 4. The series is described as §1. In kind it is functional. A digest of the protocol:
as §2

The nature of series [5]: Selective Index from ID50 to that of EC90.
Series [6] can be described thus: Selective Index (ID50/EC90).
A short description of series [7]: Compound was tested for cytotoxicity against mt-DNA. A digest of the protocol: as §3

The molecule `O=c1[nH]c(=O)n(C2COC(CO)O2)cc1C(F)(F)F` (stereo not given) gave an EC50 in the series with Human gammaherpesvirus 4 [1] (human gammaherpesvirus 4) of 4 µM. Besides, the IC50 in series [2] (Homo sapiens, H1) is > 100 µM.

On to `O=c1[nH]c(=O)n(C2COC(CO)O2)cc1I` (stereo in doubt; 17) [listing 1 of 2 here], for which the EC50 in the series on Human gammaherpesvirus 4 [1] turned out to be 0.033 µM. Moreover, the IC50 in series [2] was > 1000 µM. In series [3], the Toxicity was > 50 µM. The 90% effect level in the series on Human gammaherpesvirus 4 [4] (EC90) was put at 0.16 µM.

With `O=c1[nH]c(=O)n(C2COC(CO)O2)cc1I` (stereo in doubt; 17) [listing 2 of 2 here], the Selectivity index in series [5] was > 6250.

Consider `O=c1ccn([C@H]2CO[C@@H](CO)O2)c(=O)[nH]1`, for which, in the series with Human gammaherpesvirus 4 [1] (human gammaherpesvirus 4), the half-maximal effective concentration (EC50) was > 50 µM.

`O=c1[nH]c(=O)n([C@H]2CO[C@@H](CO)O2)cc1F` had an EC50 in the series with Human gammaherpesvirus 4 [1] (human gammaherpesvirus 4) of 50 µM. The IC50 in series [2] (Homo sapiens, H1) is > 100 µM. Moreover, the Toxicity in series [3] is > 50 µM.

Regarding `O=c1[nH]c(=O)n([C@H]2CO[C@@H](CO)O2)cc1Br`, in series [6], the Selectivity index was > 2080. Besides, the half-maximal effective concentration (EC50) with Human gammaherpesvirus 4 [1] (human gammaherpesvirus 4) came out at 0.19 µM. In addition, in series [2] (Homo sapiens, H1), the IC50 is > 1000 µM. For the same molecule, in series [7], the Toxicity was > 50 µM. For the same molecule, the EC90 in the series with Human gammaherpesvirus 4 [4] turned out to be 0.48 µM.

Take `O=c1[nH]c(=O)n(C2COC(CO)O2)cc1Cl` (stereo not given): in series [5], the Selectivity index was > 72. For the same molecule, a half-maximal effect with Human gammaherpesvirus 4 [1] (human gammaherpesvirus 4) (EC50) was put at 0.6 µM. In series [2] (Homo sapiens, H1), the IC50 was > 100 µM. Further, in series [3], the Toxicity was > 50 µM. Also, in the series with Human gammaherpesvirus 4 [4], the 90% effect level (EC90) was put at 1.37 µM.

`O=c1[nH]c(=O)n(C2COC(CO)O2)cc1I` (stereo in doubt) yielded a concentration for a half-maximal effect (EC50) in the series with Human gammaherpesvirus 4 [1] of 7.6 µM. In series [2], the IC50 was 18 µM.

In the series on Human gammaherpesvirus 4 [1] (human gammaherpesvirus 4), `Nc1nc2c(ncn2COC(CO)CO)c(=O)[nH]1` [GANCICLOVIR] yielded a half-maximal effective concentration (EC50) of 5 µM. Besides, in series [2] (Homo sapiens, H1), the IC50 came out at 75 µM.
